Screening results (PubChem BioAssay)
A selection: hits, their analogues and other compounds. The true share with any hit is near 3.4%.
m5-HT2A agonist: activates the mouse 5-HT2A serotonin receptor; CHO-K1 mHTR2A beta-arrestin complementation, luminescence; percent of 30 µM serotonin response; hit rate 0.66% among 360,000; activation, % at 7.6 µM;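 active = activation above a run cutoff, the mean activation of all tested compounds plus 3 SD, cut at about 14% in these data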
MC4R antagonist: blocks human MC4R cAMP signaling; P32245; MC4R-expressing cells, MTII-stimulated cAMP, LANCE TR-FRET; inhibition, % at 6.5 µM; hit rate 0.48% among 360,000;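 active = inhibition above its plate's cutoff, the mean of tested wells on that plate plus 3 SD, cut at about 29% in these data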
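Material – human MC4R-expressing U2OS cells · Repeats – no replicates · Detection – TR-FRET with Eu-cAMP and labeled anti-cAMP, 671 nm · Times – compound 30 min, challenge 1 h, detection 1 h · Compound – single nominal compound dose of 6.5 µM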
MC4R ag barr: agonists of human melanocortin 4 receptor (MC4R) beta-arrestin | activation, % at 8.9 µM | AID 540308 | U2OS MC4R beta-arrestin complementation, luminescence; percent of melanotan II response, DMSO zero | hit rate 0.98% among 360,000 | P32245;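 active = activation above a per-plate cutoff, the mean activation of sample wells on that plate plus 3 SD, cut at about 8% in these data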
MIN6 prolif: inducers of beta-cell replication in MIN6 cells. AID 2380. hit rate 0.29% among 330,000. proliferation, % at 10 µM. MIN6 cells proliferation, ATPlite luminescence, 48 h; cells starved in 0.2% serum; 100% = growth in 10% serum;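 active = compounds whose signal lies at least 3.5 SD above the mean of all wells on their plate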
ANO1 block: blocks the mouse calcium-activated chloride channel TMEM16A | Q8BHY3 | HEK293 TMEM16A/YFP iodide influx fluorescence, ionomycin | normalized B-score (activity score, 25-100; higher = stronger inhibition) at 10 µM | hit rate 1.2% among 310,000 | AID 588511;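 active = ratio plate-corrected score three or more library SD toward inhibition, starting fluorescence score within five deviations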;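 note: score derived from kinetic fluorescence span divided by baseline fluorescence per well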
ANO1 activ: activates or potentiates the mouse TMEM16A chloride channel; B-score at 10 µM; AID 623877; hit rate 0.3% among 340,000; HEK293 TMEM16A/YFP-H148Q/I152L, iodide quench fluorescence; hits give low values;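 active = fluorescence-ratio B-score plate-corrected deviation score at least 3 library SD below zero, with starting fluorescence score within 5 deviations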;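 note: channel opened by trigger with iodide after compound preincubation; score built on the fluorescence ratio of max minus min over baseline; more negative score means more quench and so TMEM16A activation or potentiation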
MC4R barr conf: human MC4R beta-arrestin agonism confirmation. shares compounds with MC4R ag barr. U2OS MC4R beta-arrestin recruitment, luminescence; scaled DMSO 0%, Melanotan II 100%. activation, % at 8.9 µM. hit rate 31% among 2,400;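 active = mean activation across replicates above the hit cutoff set in the earlier primary screen, cut at about 8% in these data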
MOR DOR agonist: activates mu-delta opioid heterodimer, MC4R agonist counter-screen | shares compounds with MC4R ag barr | U2OS PathHunter beta-arrestin, beta-gal luminescence; percent of deltorphin B response, DMSO zero | activation, % at 9.2 µM | hit rate 5.8% among 2,400 | AID 602194;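 active = mean activation across replicates exceeds the hit threshold derived in the earlier primary screen, cut at about 18% in these data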
Target sequence (P35372 whole entry, looked up): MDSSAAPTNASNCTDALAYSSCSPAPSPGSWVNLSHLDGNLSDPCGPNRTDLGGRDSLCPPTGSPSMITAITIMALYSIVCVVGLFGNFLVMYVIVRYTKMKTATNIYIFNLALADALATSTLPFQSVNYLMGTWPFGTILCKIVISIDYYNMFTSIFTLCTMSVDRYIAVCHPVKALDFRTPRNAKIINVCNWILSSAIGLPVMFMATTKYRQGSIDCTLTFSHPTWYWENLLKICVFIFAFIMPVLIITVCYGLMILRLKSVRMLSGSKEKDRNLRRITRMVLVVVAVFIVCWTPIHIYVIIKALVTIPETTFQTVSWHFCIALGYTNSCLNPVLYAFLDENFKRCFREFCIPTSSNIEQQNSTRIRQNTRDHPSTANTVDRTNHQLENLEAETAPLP
Target sequence (P41143 whole entry, looked up): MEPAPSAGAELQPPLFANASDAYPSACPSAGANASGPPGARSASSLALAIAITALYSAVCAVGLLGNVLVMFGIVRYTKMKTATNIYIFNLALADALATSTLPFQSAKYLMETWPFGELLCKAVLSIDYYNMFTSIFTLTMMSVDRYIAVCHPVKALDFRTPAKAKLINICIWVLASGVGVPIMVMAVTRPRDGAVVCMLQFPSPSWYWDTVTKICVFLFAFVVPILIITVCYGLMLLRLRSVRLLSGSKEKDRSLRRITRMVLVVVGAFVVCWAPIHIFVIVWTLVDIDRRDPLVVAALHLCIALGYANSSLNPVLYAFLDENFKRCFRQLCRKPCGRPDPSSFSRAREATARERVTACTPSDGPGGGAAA
Of the large screens only hits and unclear results are named; the others gave an inactive call (follow-up assays come after a bar, where shown).

COc1ccc(N2CCN(C(=O)c3cc4c(s3)CCCCC4)CC2)cc1	none (no result: ANO1 block)
CN(Cc1ccc(Cl)cc1)C(CCc1ccccc1)C(=O)NC1CCCCC1 (centres undefined)	none (no result: MC4R antagonist, MC4R ag barr, MIN6 prolif, ANO1 block, ANO1 activ)
CC(=O)Nc1cc(-c2ccccc2N(C)C)cn2c(-c3ccccc3)cnc12	MC4R ag barr 18 (no result: MIN6 prolif, ANO1 block, ANO1 activ) | MC4R barr conf 32 | MOR DOR agonist inactive
Cc1cn([C@H]2C[C@H](O)[C@@H](CCC(=O)NCCN3CCCCC3)O2)c(=O)[nH]c1=O	none (no result: MIN6 prolif, ANO1 block, ANO1 activ)
COc1cccc(-c2cnc3c(NC(C)=O)cc(-c4ccccc4OC)cn23)c1	MC4R ag barr 22 (no result: MIN6 prolif, ANO1 block, ANO1 activ) | MC4R barr conf 15 | MOR DOR agonist inactive
Cc1ccccc1NC(=O)Cc1nc(COC(=O)c2cc(Br)ccc2O)cs1	MC4R ag barr 16 (no result: ANO1 block) | MC4R barr conf inactive | MOR DOR agonist inactive
COC(=O)c1ccccc1NC(=O)c1cccc(NC(=O)CSCc2ccccc2)c1C	MC4R ag barr 18 | MC4R barr conf inactive | MOR DOR agonist inactive
COc1ccc(-c2cc(NC(C)=O)c3ncc(-c4ccccc4)n3c2)c(OC)c1	MC4R ag barr 32 (no result: MIN6 prolif, ANO1 block, ANO1 activ) | MC4R barr conf 37 | MOR DOR agonist inactive
COc1ccc(S(=O)(=O)N2CCCCC2)cc1NC(=O)CCCOc1ccc(C)cc1	none (no result: ANO1 block)
CCOc1cc(N2CCOCC2)c(OCC)cc1NC(=O)c1cc(-c2ccco2)nc2ccccc12	MC4R ag barr 14 | MC4R barr conf 9.2 | MOR DOR agonist inactive
Cc1ccc(S(=O)(=O)N2[C@H](CC(=O)c3cccs3)OC[C@@H]2C(C)C)cc1	none (no result: MC4R antagonist, MC4R ag barr, MIN6 prolif, ANO1 block, ANO1 activ)
O=C(NC(=S)Nc1cccc(NC(=O)c2ccccc2Cl)c1)c1cccs1	MC4R ag barr 14 | MC4R barr conf inactive | MOR DOR agonist inactive
CCSc1ccc(C(=O)Nc2cccc(C)n2)cc1[N+](=O)[O-]	MC4R ag barr 36 | MC4R barr conf inactive | MOR DOR agonist inactive
COc1cc2c(-c3ccc(O)cc3)nc3c(c(C)nn3-c3ccccc3)c2cc1OC	MC4R ag barr 10 (no result: MIN6 prolif) | MC4R barr conf inactive | MOR DOR agonist inactive
COc1ccc(OCC(=O)NC2CCCN(Cc3ccc(Cl)cc3)C2)cc1 (centres undefined)	none
O=C(Nc1ccc(F)cc1)Nc1sccc1-c1nc2ccccc2s1	MC4R ag barr 25 | MC4R barr conf 10 | MOR DOR agonist inactive
Cc1ccc(S(=O)(=O)N2[C@@H](c3ccccc3F)C(C(=O)O)=CC[C@H]2c2cccc(C)c2)cc1	none
CNc1sc(C(=O)c2ccc(F)cc2)c(N)c1-c1nc2ccccc2s1	none
Cc1cc(C)nc(Nc2nc(C(N)Cc3ccc(Cl)cc3)cs2)n1 (centres undefined)	MC4R ag barr 9.8 (no result: MIN6 prolif, ANO1 block, ANO1 activ) | MC4R barr conf 28 | MOR DOR agonist inactive
CC(=O)c1ccc(S(=O)(=O)NCCC(=O)NC(C)c2ccncc2)cc1 (centres undefined)	none (no result: ANO1 block)
O=[N+]([O-])c1ccc(/C=N\NS(=O)(=O)c2ccc(F)cc2)o1	none
COc1cccc(-c2cnc3c(NC(C)=O)cc(-c4ccncc4)cn23)c1	none (no result: MIN6 prolif, ANO1 block, ANO1 activ)
COc1ccc(CNC(=S)Nc2ccc(-c3ccccc3)cc2)cc1	MC4R ag barr 13 | MC4R barr conf inactive | MOR DOR agonist inactive
Cn1c(CC(=O)Nc2ccccc2Cl)nnc1SCC(=O)NC1=NCCS1	none
O=[N+]([O-])c1ccc(Nc2ccccc2)c2nonc12	none
Cc1nc(NC(=O)CSc2nc3cccnc3n2Cc2ccccc2)sc1C	MC4R ag barr 26 | MC4R barr conf inactive | MOR DOR agonist inactive
CSCCC(C(=O)NC(C)(C)C)n1c(-c2ccc3c(c2)OCO3)nc2ccccc21 (centres undefined)	none (no result: MC4R antagonist, MC4R ag barr, MIN6 prolif, ANO1 block, ANO1 activ)
CO/N=C(/CS(=O)Cc1ccc(Cl)cc1)c1ccc(Cl)cc1 (centres undefined)	MC4R ag barr 14 | MC4R barr conf inactive | MOR DOR agonist inactive
COc1ccc(-c2nc(-c3ccc(Br)o3)no2)cc1	MC4R ag barr 13 | MC4R barr conf inactive | MOR DOR agonist inactive
CC(=O)NC(c1ccc(F)c(F)c1)c1nc(-c2cnc3ccccc3c2)cs1 (centres undefined)	none (no result: MIN6 prolif, ANO1 block, ANO1 activ)
CCCc1cnc(Nc2nc(C(N)Cc3ccc(C(F)(F)F)cc3)cs2)nc1 (centres undefined)	MC4R ag barr 15 (no result: MIN6 prolif, ANO1 block, ANO1 activ) | MC4R barr conf 14 | MOR DOR agonist inactive
Cc1ccccc1-c1nnc(NC(=O)CSc2nc3ccccc3s2)s1	MC4R ag barr 16 | MC4R barr conf 10 | MOR DOR agonist inactive
CCOC(=O)c1sc(-c2ccccn2)nc1C	none
CCOc1cccc2sc(N(CCN(C)C)C(=O)/C=C/c3cccs3)nc12	MC4R ag barr 15 | MC4R barr conf inactive | MOR DOR agonist inactive
Cc1ccc(NC(=O)COC(=O)Cc2ccc(Br)cc2)cc1S(=O)(=O)N1CCOCC1	none (no result: ANO1 block)
CCOc1ccc2nc(NC(=O)CS(=O)(=O)c3ccc(C)cc3)sc2c1	MC4R ag barr 11 | MC4R barr conf inactive | MOR DOR agonist inactive
CCOc1ccccc1NC(=O)CN1C(=O)COc2ccc(C)cc21	none
CCOC(=O)c1c(NC(=S)Nc2ccc(F)cc2)sc2c1CCC2	MC4R ag barr 11 | MC4R barr conf 8.5 | MOR DOR agonist inactive
CCn1nc([N+](=O)[O-])c(C(C#N)c2nc3cc(C(F)(F)F)ccc3s2)c(Cl)c1=O (centres undefined)	none
Cc1cccc(N/C=C/C(=O)c2ccc(Cl)cc2)c1	none
C=C(C)c1cccc(C(C)(C)NC(=O)Nc2nncs2)c1	none
O=C(NC(=S)Nc1ccc(S(=O)(=O)N2CCCCCC2)cc1)c1cccs1	MC4R ag barr 13 | MC4R barr conf 9.4 | MOR DOR agonist inactive
O=C(CSc1nnc(-c2cccs2)n1-c1ccccc1)Nc1ccccc1	MC4R ag barr 11 | MC4R barr conf inactive | MOR DOR agonist inactive
Cc1ccc(COC(=O)Cc2coc3cc(O)ccc23)cc1	MC4R ag barr 9.9 | MC4R barr conf inactive | MOR DOR agonist inactive
O=C(COC(=O)c1ccccc1-n1cnnn1)c1ccc(F)cc1	none
Cc1nc2nc(C)n(CCN3CCOCC3)c(=O)c2c(-c2cccc([N+](=O)[O-])c2)c1C(=O)CCCCCCCCCCN1CCC(c2ccccc2)(c2ccccc2)CC1	none (no result: MIN6 prolif, ANO1 block)
Cc1nnc(NC(=O)c2cc(-c3ccncc3)nc3c(C)cccc23)s1	none
CN(C)c1ccc(CNC(=O)C2Cc3c(-c4ccccc4Oc4ccccc4)ccnc3O2)cc1 (centres undefined)	none (no result: MIN6 prolif, ANO1 block, ANO1 activ)
